Measured values from different studies.
Lines come from different studies, so protocols differ. In brackets after ≈: the same amount, converted by molar mass.
Organism: Cryptococcus neoformans

Structure (SMILES) | test | test system | setting | measurement | result
O=C(NN=Cc1ccc(O)c(Br)c1)c1cccc(Br)c1 | microbial killing |  |  | MFC | 1.2 µg/mL (≈ 3.01 µM)
CCCC[C@H]1CN(c2cccc(OC(F)(F)F)c2)C(=O)CN1Cc1cncn1Cc1ccc(Cl)cc1 | microbial growth, broth dilution |  |  | MIC | 3 to 6 µM
Cc1c(O)c(=O)ccn1C | microbial growth, broth dilution |  | 48 h | MIC | > 100 µM
C[C@@H]1[C@H](O)[C@@H](C)/C=C/C=C/C=C/C=C/C=C/C=C/C=C/[C@H](O[C@@H]2O[C@H](C)[C@@H](O)[C@H](N)[C@@H]2O)C[C@@H]2O[C@](O)(C[C@@H](O)C[C@@H](O)[C@H](O)CC[C@@H](O)C[C@@H](O)CC(=O)O[C@H]1C)C[C@H](O)[C@H]2C(=O)O | microbial growth, broth dilution |  |  | MIC | 0.6 µg/mL
CCCSc1ccc2nc(NC(=O)OC)[nH]c2c1 | microbial growth, broth dilution |  | 72 h, clinical isolate | IC90 | 2500 nM
CCCCC[C@H]1CN(c2cccc(OC(F)(F)F)c2)C(=O)CN1Cc1cncn1Cc1ccc(Br)cc1 | microbial growth, broth dilution |  |  | MIC | 3 to 6 µM
Cc1ccccc1C(=O)NN=Cc1ccc(O)c(Br)c1 | microbial growth, broth dilution |  |  | MIC | 1 µg/mL
Cl.O[C@]12C=C(c3nccc4c3[nH]c3ccccc34)[C@@H]3CCN(CCCC/C=C\CC1)C[C@@]31C[C@@H]3/C=C\CCCCN3[C@H]12 | microbial growth | ATCC90113 |  | IC50 | 1.04 µg/mL
C[C@@H]1[C@H](O)[C@@H](C)/C=C/C=C/C=C/C=C/C=C/C=C/C=C/[C@H](O[C@@H]2O[C@H](C)[C@@H](O)[C@H](N)[C@@H]2O)C[C@@H]2O[C@](O)(C[C@@H](O)C[C@@H](O)[C@H](O)CC[C@@H](O)C[C@@H](O)CC(=O)O[C@H]1C)C[C@H](O)[C@H]2C(=O)O | microbial growth | ATCC90113 |  | IC50 | 0.45 µg/mL (≈ 0.487 µM)
CCCC[C@H]1CN(c2cccc(OC(F)(F)F)c2)C(=O)CN1Cc1cncn1Cc1ccc(C(F)(F)F)cc1 | microbial growth, broth dilution |  |  | MIC | 3 to 6 µM
CCCCCC[C@H]1C(=O)O[C@H](C)[C@H](NC(=O)c2cccc(NC=O)c2O)C(=O)O[C@@H](C)[C@@H]1OC(=O)CC(C)C | microbial growth |  |  | MIC80 | 2 µM (≈ 1.1 µg/mL)
